Experimental findings from ChEMBL document CHEMBL2385062, “Metabolism of a potent neuroprotective hydrazide” (Bioorg Med Chem, 2013) are described below.

SMILES strings stand for the structures.

The nature of data set [1]: Neuroprotective activity in rat primary cortical neurons assessed as reduction in trophic factor withdrawal after 2 days by fluorescent live-dead assay. The settings on record: cerebral cortex neuron. In kind it is functional, cell-based. In short, it runs like this:
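Cortical neurons from E18 rat embryos were plated at low density (1 × 10⁶ per 35 mm dish) in serum-free DMEM/F12 with N2 supplement plus compounds. After 2 days, viability was scored with a fluorescent live-dead assay as the percentage of input cells surviving. EC50 was derived from the concentration–response curves.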

Data set [2] in a line: Neuroprotective activity in human MC65 cells expressing C-terminal 99 amino acids from […] assessed as reduction in intracellular amyloid beta toxicity after 4 days by MTT assay. Format: functional, cell-based. To be noted: MC65, 96 h. The gist of the method: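 MC65 cells from confluent cultures were plated at 4 × 10⁵ per 35 mm dish with compounds. Tetracycline was kept present (no induction) or omitted (APP-C99 induced). After 4 days, viability was read by MTT and expressed relative to plus-tetracycline controls. EC50 was calculated from concentration–response curves.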

The subject of data set [3] is HT-22. The data set is described as follows: Neuroprotective activity in mouse HT22 cells assessed as reduction in glutamate-induced oxidative stress incubated for 30 mins prior to glutamate-challenge measured after 20 hrs by MTT assay.
Data set [4] in a line: Half life in mouse liver microsomes at 5 uM by LC/MS/MS analysis in presence of NADPH. In kind it is ADME, Microsome. The gist of the method: (§1)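 Test compound at 5 µM was incubated at 37 °C with 0.5 mg/mL liver microsomes (human or mouse) in 5 mM phosphate buffer, pH 7.3, with or without 1 mM NADPH. Heat-inactivated microsomes (98 °C, 10 min) served as controls. At 0.1, 2, 5, 10 and 20 min, reactions were stopped with three volumes of ethyl acetate and centrifuged. Parent disappearance in the supernatant was followed by LC/MS/MS.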

A short description of data set [5]: Drug metabolism in mouse liver microsomes assessed as (E)-N'-(3,4-dihydroxybenzylidene)-N-(2,4-dimethylphenyl)-2,2,2-trifluoroacetohydrazide retention time at 5 uM by LC/MS/MS analysis. In kind it is ADME, Microsome. In short, it runs like this:
(§2)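 Parent at 5 µM was incubated with human or mouse liver microsomes, then extracted with ethyl acetate at zero time or after 5 min. Extracts were separated on a C18 reverse-phase HPLC column and analysed by LC/MS/MS in positive mode over m/z 50–1000. Metabolites were characterised from EPI-scan product ion spectra and CID pathways.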

In data set [6] the test system is Liver microsomes. The data set is described as follows: Drug metabolism in human liver microsomes assessed as formation of 2,4-dimethylaniline at 5 uM by LC/MS/MS analysis. In kind it is ADME, Microsome. The gist of the method: as §2
The nature of data set [7]: Half life in BALB/c mouse blood at 20 mg/kg, orally administered in corn oil by LC/MS/MS analysis. To be noted: po.
For data set [8], the system named is Liver microsomes. Description: Drug metabolism in human liver microsomes assessed as formation of 3-methoxy benzaldehyde at 5 uM by LC/MS/MS analysis. Format: ADME, Microsome. The gist of the method:
as §2

Data set [9] has as its system Blood. Description: Drug metabolism in BALB/c mouse blood assessed as metabolite BM2 retention time at 20 mg/kg, iv administered in corn oil by LC/MS/MS analysis. In kind it is ADME, organism-based. More on the design: dose 20 mg/kg, route intravenous. The settings on record: in vivo. The gist of the method:
(§3)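 Mice received parent at 20 mg/kg iv, and blood was sampled 20 min later. Metabolites were identified by the same ethyl acetate extraction and LC/MS/MS workflow as for microsomes, using a polar reverse-phase column. Mass shifts were assigned to biotransformations.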

A short description of data set [10]: Drug metabolism in mouse liver microsomes assessed as formation of 2,4-dimethylaniline at 5 uM by LC/MS/MS analysis. In kind it is ADME, Microsome. In short, it runs like this: as §2
Data set [11] in a line: Half life in BALB/c mouse brain at 20 mg/kg, orally administered in corn oil by LC/MS/MS analysis. The settings on record: po.
Data set [12] in a line: Half life in human liver microsomes at 5 uM by LC/MS/MS analysis in presence of NADPH. In kind it is ADME, Microsome. In short, it runs like this:
as §1

Data set [13] can be described thus: Drug metabolism in mouse liver microsomes assessed as (E)-N-(2,4-dimethylphenyl)-2,2,2-trifluoro-N'-(3-hydroxybenzyli-dene)acetohydrazide retention time at 5 uM by LC/MS/MS analysis. In kind it is ADME, Microsome. The gist of the method:
as §2

Data set [14] relates to Liver microsomes. Description: Drug metabolism in human liver microsomes assessed as retention time at 5 uM by LC/MS/MS analysis. In kind it is ADME, Microsome. In short, it runs like this: as §2
Data set [15] deals with Liver microsomes. The data set is described as follows: Drug metabolism in human liver microsomes assessed as formation of 2,4-dimethylhydrazine at 5 uM by LC/MS/MS analysis. Format: ADME, Microsome. The gist of the method: as §2
Data set [16] is described as follows: Drug metabolism in mouse liver microsomes assessed as retention time at 5 uM by LC/MS/MS analysis. In kind it is ADME, Microsome. In short, it runs like this:
as §2

Data set [17] has as its system Liver microsomes. Description: Drug metabolism in human liver microsomes assessed as formation of (E)-2,2,2-trifluoro-N-(4-(hydroxymethyl)-2-methylphenyl)-N'-(3-methoxybenzylidene)acetohydrazide at 5 uM by LC/MS/MS analysis. Format: ADME, Microsome. In short, it runs like this:
as §2

The nature of data set [18]: Drug metabolism in mouse liver microsomes assessed as metabolite M4 retention time at 5 uM by LC/MS/MS analysis. Format: ADME, Microsome. The gist of the method: as §2
The test system of data set [19] is Blood. The data set is described as follows: Drug metabolism in BALB/c mouse blood assessed as metabolite BM1 retention time at 20 mg/kg, iv administered in corn oil by LC/MS/MS analysis. In kind it is ADME, organism-based. More on the design: dose 20 mg/kg, route intravenous. To be noted: in vivo. In short, it runs like this:
as §3

The subject of data set [20] is Blood. The data set is described as follows: Drug metabolism in BALB/c mouse blood assessed as retention time at 20 mg/kg, iv administered in corn oil by LC/MS/MS analysis. Format: ADME, organism-based. The settings on record: in vivo. Also on record: dose 20 mg/kg, route intravenous. In short, it runs like this: as §3
Data set [21] concerns Plasma. The data set is described as follows: Drug metabolism in mouse plasma assessed as formation of 2,4-dimethylaniline at 5 uM by LC/MS/MS analysis. In kind it is ADME, cell-free.
Data set [22] is described as follows: Drug metabolism in mouse liver microsomes assessed as formation of 2,4-dimethylhydrazine at 5 uM by LC/MS/MS analysis. In kind it is ADME, Microsome. The gist of the method: as §2
Data set [23] is described as follows: Drug metabolism in mouse liver microsomes assessed as metabolite M5 retention time at 5 uM by LC/MS/MS analysis. In kind it is ADME, Microsome. In short, it runs like this: as §2
A short description of data set [24]: Drug metabolism in mouse liver microsomes assessed as (E)-2,2,2-trifluoro-N-(4-(hydroxymethyl)-2-methylphenyl)-N'-(3-methoxybenzylidene)acetohydrazide retention time at 5 uM by LC/MS/MS analysis. Format: ADME, Microsome. The gist of the method: as §2
Data set [25] deals with Blood. The data set is described as follows: Drug metabolism in BALB/c mouse blood assessed as (E)-N-(2,4-dimethylphenyl)-2,2,2-trifluoro-N'-(3-hydroxybenzyli-dene)acetohydrazide retention time at 20 mg/kg, iv administered in corn oil by LC/MS/MS analysis. In kind it is ADME, organism-based. Also on record: dose 20 mg/kg, route intravenous. To be noted: in vivo. The gist of the method:
as §3

Data set [26] deals with Liver microsomes. The data set is described as follows: Drug metabolism in human liver microsomes assessed as formation of (E)-N-(2,4-dimethylphenyl)-2,2,2-trifluoro-N'-(3-hydroxybenzyli-dene)acetohydrazide at 5 uM by LC/MS/MS analysis. In kind it is ADME, Microsome. In short, it runs like this: as §2
Data set [27] has as its system Plasma. Description: Drug metabolism in mouse plasma assessed as formation of 2,4-dimethylhydrazine at 5 uM by LC/MS/MS analysis. Format: ADME, cell-free.
Data set [28] concerns Plasma. The data set is described as follows: Drug metabolism in mouse plasma assessed as formation of 3-methoxy benzaldehyde at 5 uM by LC/MS/MS analysis. In kind it is ADME, cell-free.
The nature of data set [29]: Drug metabolism in mouse liver microsomes assessed as formation of 3-methoxy benzaldehyde at 5 uM by LC/MS/MS analysis. In kind it is ADME, Microsome. In short, it runs like this: as §2

Turning to `Cc1ccc(N(/N=C/c2cccc(O)c2)C(=O)C(F)(F)F)c(C)c1`, the EC50 was 12 nM in [1], 78 nM in data set [2] and 185 nM in data set [3].
The corresponding values for `Cc1ccc(N(/N=C/c2ccc(O)c(O)c2)C(=O)C(F)(F)F)c(C)c1` are 31 nM, 34 nM and 1000 nM.
The matching figures for `COc1cccc(/C=N/N(C(=O)C(F)(F)F)c2ccc(CO)cc2C)c1`: 320 nM, 92 nM and 180 nM.
On to `COc1cccc(/C=N/N(C(=O)C(F)(F)F)c2ccc(C)cc2C)c1` [J147], for which the half-life at 5 µM in data set [4] was < 4 min; in data set [12], 4.5 min. Also, the Retention_time in data set [5] amounted to 7.6 min; in data set [9], 5.54 min; in data set [13] it was 8.36 min; in data set [14], 10.97 min; in data set [16], 9.49 min; in data set [18], 5.96 min. Besides, the Retention_time in data set [19] is 5.35 min; in [20], 9.27 min; in data set [23], 6.82 min; in data set [24] it was 7.86 min; in [25] it was 8.04 min. The Drug metabolism result was “Not Active” in [6]; “Not Active” in [8]; “Not Active” in data set [10]; “Not Active” in data set [15]; “Active” in data set [17]; “Not Active” in data set [21]. The Drug metabolism entry in data set [22] is given as “Not Active”; in data set [26], “Active”; in [27], “Not Active”; in [28] it was “Not Active”; in data set [29], “Not Active”. Further, the half-life in data set [7] and in [11] was 2.5 h in each case. For the same compound, the EC50 was found to be 33 nM in data set [1], 11 nM in [2] and 20 nM in data set [3].
